Source: ChEMBL document CHEMBL1165965, “Synthesis and structure-activity relationships of 1,2,3,4-tetrahydropyrido[2,3-b]pyrazines as potent and selective inhibitors of the anaplastic lymphoma kinase” (Bioorg Med Chem, 2010)

Assays:
[1] = molecular target: T1, Discoidin domain-containing receptor 2 (Homo sapiens) (UniProt Q16832); assay: Inhibition of DDR2 at 1 uM
T1 sequence (whole entry): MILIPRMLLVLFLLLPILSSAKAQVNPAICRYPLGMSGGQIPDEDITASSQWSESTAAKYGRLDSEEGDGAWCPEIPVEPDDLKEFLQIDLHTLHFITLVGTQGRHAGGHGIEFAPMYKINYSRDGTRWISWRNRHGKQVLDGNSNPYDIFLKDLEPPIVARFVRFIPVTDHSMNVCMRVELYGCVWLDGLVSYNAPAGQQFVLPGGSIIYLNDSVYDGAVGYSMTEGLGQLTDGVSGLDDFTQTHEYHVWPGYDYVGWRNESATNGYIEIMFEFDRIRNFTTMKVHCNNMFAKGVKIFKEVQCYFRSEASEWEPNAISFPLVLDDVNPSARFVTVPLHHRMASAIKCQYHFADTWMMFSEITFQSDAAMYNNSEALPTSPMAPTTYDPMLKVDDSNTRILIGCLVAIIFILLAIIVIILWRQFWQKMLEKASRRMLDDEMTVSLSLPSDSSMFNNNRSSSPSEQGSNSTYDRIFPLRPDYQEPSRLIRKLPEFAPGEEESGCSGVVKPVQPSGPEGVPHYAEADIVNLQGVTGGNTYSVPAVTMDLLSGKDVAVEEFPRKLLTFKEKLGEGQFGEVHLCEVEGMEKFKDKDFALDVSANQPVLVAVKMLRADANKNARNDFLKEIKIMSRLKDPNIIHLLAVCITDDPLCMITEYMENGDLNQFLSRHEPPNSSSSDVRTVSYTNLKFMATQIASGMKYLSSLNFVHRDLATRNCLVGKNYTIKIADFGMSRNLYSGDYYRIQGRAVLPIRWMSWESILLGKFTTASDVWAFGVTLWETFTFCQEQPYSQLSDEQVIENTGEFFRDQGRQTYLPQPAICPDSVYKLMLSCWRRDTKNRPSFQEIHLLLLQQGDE

[2] = molecular target: T2, Non-receptor tyrosine-protein kinase TNK1 (Homo sapiens) (UniProt Q13470); assay: Inhibition of TNK1 at 1 uM
T2 sequence (whole entry): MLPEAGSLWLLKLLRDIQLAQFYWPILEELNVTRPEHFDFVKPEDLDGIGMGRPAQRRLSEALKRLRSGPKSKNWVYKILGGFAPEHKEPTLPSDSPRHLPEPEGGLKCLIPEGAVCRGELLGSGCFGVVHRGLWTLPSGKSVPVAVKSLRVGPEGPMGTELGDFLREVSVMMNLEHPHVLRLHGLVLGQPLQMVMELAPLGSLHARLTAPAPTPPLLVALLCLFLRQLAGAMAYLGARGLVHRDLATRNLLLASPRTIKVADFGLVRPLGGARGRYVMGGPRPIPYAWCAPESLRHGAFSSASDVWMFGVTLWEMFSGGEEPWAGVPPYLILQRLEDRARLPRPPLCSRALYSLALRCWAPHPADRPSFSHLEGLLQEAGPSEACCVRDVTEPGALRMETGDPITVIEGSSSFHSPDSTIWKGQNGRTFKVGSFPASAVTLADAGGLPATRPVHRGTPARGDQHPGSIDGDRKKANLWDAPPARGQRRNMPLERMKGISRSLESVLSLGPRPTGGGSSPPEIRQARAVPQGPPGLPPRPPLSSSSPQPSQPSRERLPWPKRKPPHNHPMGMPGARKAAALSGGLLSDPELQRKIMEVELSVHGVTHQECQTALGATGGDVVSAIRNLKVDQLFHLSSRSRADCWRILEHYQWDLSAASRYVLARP

[3] = molecular target: Serine/threonine-protein kinase 33 (Homo sapiens) (UniProt Q9BYT3); assay: Inhibition of STK33 at 1 uM
Chain of Serine/threonine-protein kinase 33 (Homo sapiens) (Q9BYT3 whole entry, looked up): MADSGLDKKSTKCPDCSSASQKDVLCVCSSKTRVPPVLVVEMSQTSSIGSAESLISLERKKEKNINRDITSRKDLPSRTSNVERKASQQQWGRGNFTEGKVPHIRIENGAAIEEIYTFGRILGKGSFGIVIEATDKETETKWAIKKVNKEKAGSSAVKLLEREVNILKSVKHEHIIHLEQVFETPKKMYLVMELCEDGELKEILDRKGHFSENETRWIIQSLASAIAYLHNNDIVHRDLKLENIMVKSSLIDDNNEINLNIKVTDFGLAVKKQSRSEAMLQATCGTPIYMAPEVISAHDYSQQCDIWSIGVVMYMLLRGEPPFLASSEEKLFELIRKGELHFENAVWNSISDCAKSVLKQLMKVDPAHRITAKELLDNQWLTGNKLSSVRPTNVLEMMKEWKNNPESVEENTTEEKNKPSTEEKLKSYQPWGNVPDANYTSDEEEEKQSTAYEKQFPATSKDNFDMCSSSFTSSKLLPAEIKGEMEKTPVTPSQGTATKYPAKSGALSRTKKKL

[4] = molecular target: Mitogen-activated protein kinase kinase kinase 4 (Homo sapiens) (UniProt Q9Y6R4); assay: Inhibition of MAP3K4 at 1 uM
Chain of Mitogen-activated protein kinase kinase kinase 4 (Homo sapiens) (Q9Y6R4 whole entry): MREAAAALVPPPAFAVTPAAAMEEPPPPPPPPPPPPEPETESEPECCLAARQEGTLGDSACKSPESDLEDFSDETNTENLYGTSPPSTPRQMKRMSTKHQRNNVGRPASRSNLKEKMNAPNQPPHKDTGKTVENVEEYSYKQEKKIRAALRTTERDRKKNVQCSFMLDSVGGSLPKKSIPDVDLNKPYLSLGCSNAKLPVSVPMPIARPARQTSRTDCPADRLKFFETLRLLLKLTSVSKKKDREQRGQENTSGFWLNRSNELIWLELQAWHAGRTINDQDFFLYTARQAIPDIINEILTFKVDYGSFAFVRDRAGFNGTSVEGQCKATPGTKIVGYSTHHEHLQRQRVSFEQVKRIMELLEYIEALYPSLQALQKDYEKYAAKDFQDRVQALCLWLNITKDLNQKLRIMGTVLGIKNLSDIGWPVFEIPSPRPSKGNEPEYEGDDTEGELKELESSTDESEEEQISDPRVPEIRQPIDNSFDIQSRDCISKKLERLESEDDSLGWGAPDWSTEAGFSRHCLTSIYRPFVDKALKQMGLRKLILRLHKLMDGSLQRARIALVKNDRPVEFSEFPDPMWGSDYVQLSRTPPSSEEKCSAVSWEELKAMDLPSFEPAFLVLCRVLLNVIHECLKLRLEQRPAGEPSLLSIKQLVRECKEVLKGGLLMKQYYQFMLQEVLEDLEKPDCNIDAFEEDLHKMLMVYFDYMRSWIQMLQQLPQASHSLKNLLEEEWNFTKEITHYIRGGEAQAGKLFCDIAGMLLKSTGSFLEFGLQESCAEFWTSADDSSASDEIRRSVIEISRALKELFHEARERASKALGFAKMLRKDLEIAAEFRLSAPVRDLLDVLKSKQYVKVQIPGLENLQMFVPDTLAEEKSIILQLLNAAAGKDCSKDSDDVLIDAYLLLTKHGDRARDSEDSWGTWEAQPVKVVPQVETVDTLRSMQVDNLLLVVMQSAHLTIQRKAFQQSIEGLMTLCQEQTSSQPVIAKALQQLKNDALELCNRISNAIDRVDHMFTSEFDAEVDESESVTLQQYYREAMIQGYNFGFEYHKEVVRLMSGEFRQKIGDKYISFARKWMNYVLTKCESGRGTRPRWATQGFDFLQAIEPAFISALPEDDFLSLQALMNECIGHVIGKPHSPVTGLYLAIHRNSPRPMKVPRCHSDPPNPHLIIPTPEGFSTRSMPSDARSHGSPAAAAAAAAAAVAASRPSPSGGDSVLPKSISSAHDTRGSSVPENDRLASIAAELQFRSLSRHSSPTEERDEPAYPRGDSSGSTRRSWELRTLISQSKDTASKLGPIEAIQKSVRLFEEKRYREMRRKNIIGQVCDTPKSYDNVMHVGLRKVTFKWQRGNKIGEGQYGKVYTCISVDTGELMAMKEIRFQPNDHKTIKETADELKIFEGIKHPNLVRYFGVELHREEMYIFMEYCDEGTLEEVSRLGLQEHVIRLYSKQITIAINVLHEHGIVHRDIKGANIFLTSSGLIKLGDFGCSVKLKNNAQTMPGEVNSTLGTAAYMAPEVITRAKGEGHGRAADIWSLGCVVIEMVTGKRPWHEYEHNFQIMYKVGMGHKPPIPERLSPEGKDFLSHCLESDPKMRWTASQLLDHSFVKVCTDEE

[5] = molecular target: Protein kinase C delta type (Homo sapiens) (UniProt Q05655); assay: Inhibition of PRKCD at 1 uM
Chain of Protein kinase C delta type (Homo sapiens) (Q05655 whole entry, looked up): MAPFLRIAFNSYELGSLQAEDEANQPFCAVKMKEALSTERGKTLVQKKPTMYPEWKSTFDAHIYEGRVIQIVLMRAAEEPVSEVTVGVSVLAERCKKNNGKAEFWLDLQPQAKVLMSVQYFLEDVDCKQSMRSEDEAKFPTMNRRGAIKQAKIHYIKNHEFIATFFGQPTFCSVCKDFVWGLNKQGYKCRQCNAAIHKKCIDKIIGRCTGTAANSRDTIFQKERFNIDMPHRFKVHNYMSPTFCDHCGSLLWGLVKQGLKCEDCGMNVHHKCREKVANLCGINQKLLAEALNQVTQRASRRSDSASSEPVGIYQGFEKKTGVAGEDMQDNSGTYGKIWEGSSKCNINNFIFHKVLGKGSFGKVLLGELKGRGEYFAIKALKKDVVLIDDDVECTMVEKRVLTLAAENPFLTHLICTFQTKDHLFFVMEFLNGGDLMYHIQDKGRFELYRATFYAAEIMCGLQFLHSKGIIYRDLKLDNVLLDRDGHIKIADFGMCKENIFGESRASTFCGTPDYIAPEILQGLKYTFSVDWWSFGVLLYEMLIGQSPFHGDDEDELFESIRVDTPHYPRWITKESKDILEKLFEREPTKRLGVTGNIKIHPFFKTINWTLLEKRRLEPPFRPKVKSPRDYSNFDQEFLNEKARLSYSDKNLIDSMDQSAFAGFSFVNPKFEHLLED

[6] = tested on: T3, Receptor-type tyrosine-protein kinase FLT3 (Homo sapiens), P36888 [N841I]; assay: Inhibition of FLT3 N841I mutant at 1 uM
T3 sequence (whole entry): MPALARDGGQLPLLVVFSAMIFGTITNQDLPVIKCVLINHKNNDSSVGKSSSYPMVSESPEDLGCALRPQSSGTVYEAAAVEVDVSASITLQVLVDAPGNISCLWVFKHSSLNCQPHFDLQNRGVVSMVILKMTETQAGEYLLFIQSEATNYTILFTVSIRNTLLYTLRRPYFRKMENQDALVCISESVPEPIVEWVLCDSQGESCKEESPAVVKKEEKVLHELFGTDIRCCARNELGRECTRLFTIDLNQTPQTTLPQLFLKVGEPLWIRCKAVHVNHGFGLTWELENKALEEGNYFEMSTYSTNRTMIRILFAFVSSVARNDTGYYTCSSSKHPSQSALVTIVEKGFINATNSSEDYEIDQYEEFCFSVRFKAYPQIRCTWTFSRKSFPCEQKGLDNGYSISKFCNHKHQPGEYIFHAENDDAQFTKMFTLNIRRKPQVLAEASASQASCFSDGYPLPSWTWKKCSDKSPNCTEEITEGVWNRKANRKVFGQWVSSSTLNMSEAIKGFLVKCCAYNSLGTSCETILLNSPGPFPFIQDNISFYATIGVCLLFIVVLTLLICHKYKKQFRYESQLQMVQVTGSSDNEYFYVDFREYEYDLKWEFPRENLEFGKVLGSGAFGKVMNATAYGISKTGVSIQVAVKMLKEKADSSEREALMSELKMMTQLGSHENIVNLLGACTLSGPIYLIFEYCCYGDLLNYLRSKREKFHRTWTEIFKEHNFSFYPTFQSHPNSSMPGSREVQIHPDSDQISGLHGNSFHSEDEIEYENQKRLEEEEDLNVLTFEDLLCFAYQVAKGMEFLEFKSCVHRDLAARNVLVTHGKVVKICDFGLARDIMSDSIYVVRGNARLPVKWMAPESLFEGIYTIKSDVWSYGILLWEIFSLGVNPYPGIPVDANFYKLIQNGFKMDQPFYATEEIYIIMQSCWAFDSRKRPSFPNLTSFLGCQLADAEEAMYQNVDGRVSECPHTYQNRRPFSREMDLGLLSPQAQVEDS
In short: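 Single-concentration screen on the Ambit KINOMEscan platform, run against a panel of 250–400 kinases. Per-kinase inhibition was also summarized as S(90), the fraction of kinases inhibited by more than 90%.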

[7] = molecular target: Serine/threonine-protein kinase 35 (Homo sapiens) (UniProt Q8TDR2); assay: Inhibition of STK35 at 1 uM
Chain of Serine/threonine-protein kinase 35 (Homo sapiens) (Q8TDR2 whole entry): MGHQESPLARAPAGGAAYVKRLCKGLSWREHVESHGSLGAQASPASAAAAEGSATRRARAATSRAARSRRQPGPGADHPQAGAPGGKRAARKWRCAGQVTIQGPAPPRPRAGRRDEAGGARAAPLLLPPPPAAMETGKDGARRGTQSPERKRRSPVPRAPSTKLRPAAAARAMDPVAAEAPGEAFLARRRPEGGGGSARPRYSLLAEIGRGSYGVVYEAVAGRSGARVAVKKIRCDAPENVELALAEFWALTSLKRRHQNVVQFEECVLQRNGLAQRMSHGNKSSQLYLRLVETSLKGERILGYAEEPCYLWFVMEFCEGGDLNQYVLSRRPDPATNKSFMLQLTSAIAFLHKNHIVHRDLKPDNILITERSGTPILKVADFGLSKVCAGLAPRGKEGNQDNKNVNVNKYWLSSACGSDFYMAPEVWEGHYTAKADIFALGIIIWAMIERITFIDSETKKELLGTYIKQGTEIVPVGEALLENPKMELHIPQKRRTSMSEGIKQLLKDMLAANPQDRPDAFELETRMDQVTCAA

Structure (SMILES)	inhibition [1]	inhibition [2]	inhibition [3]	inhibition [4]	inhibition [5]	inhibition [6]	inhibition [7]
CN1CCN(c2ccc(-c3cnc4c(c3)N(Cc3cc(Cl)ccc3C(F)(F)F)CCN4)cn2)CC1	< 50%	< 50%	< 50%	< 50%	< 50%	< 50%	< 50%
COC1CCN(C(=O)c2ccc(-c3cnc4c(c3)N(Cc3cc(Cl)ccc3C(F)(F)F)CCN4)cc2)CC1	< 50%	< 50%			< 50%	< 50%	
FC(F)(F)c1ccc(Cl)cc1CN1CCNc2ncc(-c3ccnc(N4CCNCC4)c3)cc21	< 50%	< 50%	< 50%	< 50%	< 50%	100%	< 50%
CN1CCN(c2ccc(-c3cnc4c(c3)N(Cc3c(F)ccc(F)c3Cl)CCN4)cn2)CC1	< 50%	< 50%	< 50%	< 50%	< 50%	83%	< 50%
CN1CCN(c2ccc(-c3cnc4c(c3)N(Cc3cc(Cl)ccc3Cl)CCN4)cn2)CC1	< 50%	< 50%	< 50%	< 50%	< 50%	93%	< 50%

The remaining lines, values ahead:

inhibition [1]	inhibition [2]	inhibition [3]	inhibition [4]	inhibition [5]	inhibition [6]	inhibition [7]	Structure (SMILES)
	< 50%		< 50%	< 50%	< 50%		O=C(O)c1ccc(-c2cnc3c(c2)N(Cc2cc(Cl)ccc2C(F)(F)F)CCN3)cc1
< 50%	81.7%	79.8%	< 50%	< 50%	96.1%		O=C(c1ccc(-c2cnc3c(c2)N(Cc2cc(Cl)ccc2C(F)(F)F)CCN3)cc1)N1CCC(N2CCCC2)CC1
< 50%	< 50%	< 50%	< 50%	< 50%	92%	< 50%	CC(=O)N1CCN(c2cc(-c3cnc4c(c3)N(Cc3cc(Cl)ccc3C(F)(F)F)CCN4)ccn2)CC1
< 50%	58.2%	< 50%	< 50%	< 50%	84.6%	< 50%	CN1CCN(c2ccc(-c3cnc4c(c3)N(Cc3cc(F)ccc3F)CCN4)cn2)CC1
	< 50%		< 50%	< 50%	< 50%		O=C(c1ccc(-c2cnc3c(c2)N(Cc2cc(Cl)ccc2C(F)(F)F)CCN3)cc1)N1CCCCC1
